ChEMBL document CHEMBL1132352, “5'-Phosphoramidates and 5'-diphosphates of 2'-O-allyl-beta-D-arabinofuranosyluracil, -cytosine, and -adenine: inhibition of ribonucleotide reductase” (J Med Chem, 1999)

Experiments:
Assay type in all cases: functional, cell-based
CCRF-CEM [1] = assay: The compound was tested for cytostatic activity against CEM cells; conditions: Homo sapiens
Procedure, shortened: (§1)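 Human T4-lymphocyte CEM or Molt cells were seeded at 5–7.5 × 10⁴ cells per well with test compound. They grew for 72 h at 37 °C in humidified, CO₂-controlled air and were then counted with a Coulter counter. IC50 is the compound concentration that cut viable cell number by 50%.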

L1210 = assay: The compound was tested for cytostatic activity against murine leukemia L1210 cells; conditions: Mus musculus
Procedure, shortened: (§2)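 Murine L1210 leukemia or FM3A mammary carcinoma cells went in at 5–7.5 × 10⁴ per well alongside test compound. Proliferation ran 48 h at 37 °C in a humidified CO₂-controlled atmosphere, followed by Coulter counter cell counts. IC50 is the concentration reducing viable cells by 50%.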

MOLT-4 = assay: The compound was tested for cytostatic activity against human T4-lymphocyte molt(molt 4/C8); procedure, shortened: as §1
FM3A [2] = assay: The compound was tested for cytostatic activity against mammary FM3A cells; conditions: Mus musculus; procedure, shortened: as §2
FM3A [3] = assay: The compound was tested for cytostatic activity against murine mammary FM3A cells; conditions: Mus musculus; procedure, shortened: as §2
CCRF-CEM [4] = assay: The compound was tested for cytostatic activity against human CEM cells; procedure, shortened: as §1

Compound	IC50 (CCRF-CEM [1])	IC50 (L1210)	IC50 (MOLT-4)	IC50 (FM3A [2])	IC50 (FM3A [3])	IC50 (CCRF-CEM [4])
C=CCO[C@H]1[C@H](O)[C@@H](COP(=O)(NC(C)C(=O)OCC)Oc2ccccc2)O[C@H]1n1ccc(N)nc1=O (stereo not given in full)	> 200 µM	> 200 µM	> 200 µM	> 200 µM		
C=CCO[C@H]1[C@H](O)[C@@H](CO)O[C@H]1n1cnc2c(N)ncnc21	79 µM	181 µM	285 µM	316 µM		
C=CCO[C@H]1[C@H](O)[C@@H](CO)O[C@H]1n1ccc(=O)[nH]c1=O		> 500 µM	> 500 µM		> 500 µM	> 500 µM
C=CCO[C@H]1[C@H](O)[C@@H](CO)O[C@H]1n1ccc(N)nc1=O	61 µM	38 µM	> 500 µM	325 µM		
C=CCO[C@H]1[C@H](O)[C@@H](COP(=O)(NC(C)C(=O)OCC)Oc2ccccc2)O[C@H]1n1ccc(=O)[nH]c1=O (stereo not given in full)	> 200 µM	> 200 µM	> 200 µM	> 200 µM		
